{"data": "Experimental data from different studies", "note": "Lines come from different studies, so protocols differ."}
{"Structure (SMILES)": "CC(C)(Sc1ccncc1-c1ccc(C#N)c2ccccc12)C(=O)O", "system": "male human, plasma", "setting": "oral, 5 mg, single dose, fasted, healthy volunteers", "Tmax": "0.63 h"}
{"Structure (SMILES)": "CC(C)[C@](O)(c1ccc2cc(OC(F)F)c(OC(F)F)cc2c1)c1c[nH]nn1", "system": "female human, plasma", "setting": "oral, 450 mg, single dose", "Tmax": "1.9 h"}
{"Structure (SMILES)": "C/C(=C\\c1csc(C)n1)[C@@H]1C[C@@H]2O[C@]2(C)CCC[C@H](C)[C@H](O)[C@@H](C)C(=O)C(C)(C)[C@@H](O)CC(=O)N1", "system": "human, plasma", "setting": "intravenous, 20 mg/m², patients", "Tmax": "1 h"}
{"Structure (SMILES)": "CO[C@@H]1[C@H](OC(=O)N2CC(CCN3CCOCC3)C2)CC[C@]2(CO2)[C@H]1[C@@]1(C)O[C@@H]1CC=C(C)C", "system": "human, plasma", "setting": "subcutaneous, 1.2 mg, single dose, healthy volunteers", "Tmax": "0.25 h"}
{"Structure (SMILES)": "COc1cc(N2CCC(N3CCN(C)CC3)CC2)ccc1Nc1ncnc(Nc2ccccc2S(=O)(=O)C(C)C)n1", "system": "human, plasma", "setting": "oral, 75 mg, multiple doses, patients", "Tmax": "3.32 h"}
{"Structure (SMILES)": "O=C(Nc1c(Cl)cncc1Cl)c1ccc(OC(F)F)c(OCC2CC2)c1", "system": "human, plasma", "setting": "oral, 0.5 mg, single dose", "Tmax": "0.75 h"}
{"Structure (SMILES)": "C[C@@H](c1ccc2nccn2c1)n1nnc2ncc(-c3cnn(C)c3)nc21", "system": "human, plasma", "setting": "oral, 200 mg", "Tmax": "2.5 h"}
{"Structure (SMILES)": "CCO[C@H]1CCN(Cc2c(OC)cc(C)c3[nH]ccc23)[C@H](c2ccc(C(=O)O)cc2)C1", "system": "human, plasma", "setting": "oral, 50 mg, multiple doses, twice daily, patients", "Tmax": "2 h"}
{"Structure (SMILES)": "C=CC(=O)N(C)CCOc1c(N)ncnc1-c1cc(F)cc(NC(=O)c2ccc(C3CC3)cc2F)c1C", "system": "human, blood", "setting": "oral, 600 mg, single dose, healthy volunteers", "Tmax": "1.02 h"}
{"Structure (SMILES)": "C[C@@H](Nc1cc(F)cc(F)c1)c1cc(C(=O)N(C)C)cc2c(=O)cc(N3CCOCC3)oc12", "system": "human, plasma", "setting": "oral, 120 mg, single dose, patients", "Tmax": "2 h"}
{"Structure (SMILES)": "COc1ccc([C@@H]2CN(C(=O)[C@@H](O)CO)C[C@@]2(C)[C@@H](C)O)cc1OC1CN(c2ccc(C)cn2)C1", "system": "human, plasma", "setting": "oral, 30 mg, single dose, healthy volunteers", "Tmax": "3.88 h"}
{"Structure (SMILES)": "C[C@@]1(c2cc(NC(=O)c3ccc(C#N)cn3)ccc2F)C=CSC(N)=N1", "system": "male human, plasma", "setting": "oral, 1 mg, single dose", "Tmax": "0.75 h"}
{"Structure (SMILES)": "CCCCOC(=O)N1CCN(C(=O)[C@H](CP(=O)(O)O)NC(=O)c2cc(N3CC[C@H](OC)C3)nc(-c3ccccc3)n2)CC1", "system": "human, plasma", "setting": "subcutaneous, 8 mg, single dose", "Tmax": "0.667 h"}
{"Structure (SMILES)": "c1cnc2ccc(Nc3nc(NC4CC4)c4nc[nH]c4n3)cc2c1", "system": "human, plasma", "setting": "oral, 800 mg/m², patients", "Tmax": "5 h"}
{"Structure (SMILES)": "C#C[C@]1(COP(=O)(O)OP(=O)(O)OP(=O)(O)O)O[C@@H](n2cnc3c(N)nc(F)nc32)C[C@@H]1O", "system": "human, plasma", "setting": "oral, 100 mg, single dose", "Tmax": "24 h"}
{"Structure (SMILES)": "CC(C)(O)c1ccccc1-c1ccc2[nH]c(/C=C/c3ccc(C(F)(F)F)cc3)nc2c1", "system": "male human, plasma", "setting": "oral, 60 mg, single dose, fasted", "Tmax": "3.98 h"}
{"Structure (SMILES)": "CC(C)n1cc(C#N)c2cc(-n3cc(C(=O)O)cn3)ccc21", "system": "human, plasma", "setting": "oral, 200 mg, single dose, fed, healthy volunteers", "Tmax": "5 h"}
{"Structure (SMILES)": "CCc1nc2c(C)cc(N3CCN(CC(=O)N4CC(O)C4)CC3)cn2c1N(C)c1nc(-c2ccc(F)cc2)c(C#N)s1", "system": "human, plasma", "setting": "oral, 150 mg, fed, healthy volunteers", "Tmax": "1 h"}
{"Structure (SMILES)": "Cn1cc(-c2ccc(S(=O)(=O)[C@@H]3C[C@@H](C(=O)NC4(C#N)CC4)N(C(=O)C4(C(F)(F)F)CC4)C3)c(C(F)(F)F)c2)cn1", "system": "human, plasma", "setting": "oral, 100 mg, single dose, fed", "Tmax": "5 h"}
{"Structure (SMILES)": "CS(=O)(=O)CCC#N", "system": "human, plasma", "setting": "oral, 1000 mg, multiple doses, once daily", "Tmax": "2 h"}
{"Structure (SMILES)": "Oc1cc(O)c2c(c1)O[C@@H](c1ccc(O)c(O)c1)[C@@H](O)C2", "system": "human, plasma", "setting": "oral, 30 mg, single dose", "Tmax": "1 h"}
{"Structure (SMILES)": "CCOc1ccc(Cc2cc([C@@H]3O[C@H](CO)[C@@H](O)[C@H](O)[C@H]3O)ccc2Cl)cc1", "system": "human, plasma", "setting": "oral, 10 mg, multiple doses, steady state", "Tmax": "0.77 h"}
{"Structure (SMILES)": "COc1ccc(Oc2cc(N(C)CCOc3ccc(CC4SC(=O)NC4=O)cc3)ncn2)cc1 (stereo not shown)", "system": "male human, plasma", "setting": "oral, 0.5 mg, multiple doses, once daily, steady state", "Tmax": "0.67 h"}
{"Structure (SMILES)": "Cc1nc(NC(=O)N2CCC[C@H]2C(N)=O)sc1-c1ccnc(C(C)(C)C(F)(F)F)c1", "system": "human, plasma", "setting": "oral, 90 mg, patients", "Tmax": "2 h"}
{"Structure (SMILES)": "CCc1nc(C(N)=O)c(Nc2ccc(N3CCC(N4CCN(C)CC4)CC3)c(OC)c2)nc1NC1CCOCC1", "system": "human, plasma", "setting": "oral, 300 mg, multiple doses, patients", "Tmax": "6.93 h"}
{"Structure (SMILES)": "NS(=O)(=O)NCCNc1nonc1C(=NO)Nc1ccc(F)c(Br)c1", "system": "human, plasma", "setting": "oral, 400 mg, multiple doses, twice daily, steady state, patients", "Tmax": "2 h"}
{"Structure (SMILES)": "COC(=O)N[C@@H](C)CNc1nccc(-c2cn(C(C)C)nc2-c2cc(Cl)cc(NS(C)(=O)=O)c2F)n1", "system": "human, plasma", "setting": "oral, 50 mg, single dose", "Tmax": "~1.5 h"}
{"Structure (SMILES)": "Nc1cc(C(F)(F)F)c(-c2cc(N3CCOCC3)nc(N3CCOCC3)n2)cn1", "system": "human, plasma", "setting": "oral, 25 mg/day, patients", "Tmax": "1 h"}
